From paper PMC3277802 (Journal of Controlled Release, 2011)

Legend:
human liver cathepsin B [1] = target: T1, human liver cathepsin B (Homo sapiens, UniProt P07858); experiment: Cathepsin B-mediated polymer degradation; assay type: in vitro ADME; conditions: for Cathepsin B degradation of polymer (in words): 44 μg/mL polymer, 1.28 μg/mL cathepsin B, acetate pH 5, 37 °C, SEC; for Degradation Type: Table 1 summary of peptidase susceptibility of copolymer
Method in brief: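 HPMA-oligolysine copolymers were made by RAFT polymerization. Cathepsin B was pre-activated with DTT/EDTA at 37 °C for 15 min, then used in pH 5 acetate/EDTA buffer at 1.28 μg/mL final. Polymer was 44 μg/mL final, at 37 °C. Aliquots taken over time were stopped with E-64. Relative differential refractive index profiles from SEC were compared, with supporting MALDI-TOF MS.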

human liver cathepsin B [2] = target: T1, human liver cathepsin B; experiment: Polyplex destabilization by DLS under cathepsin B treatment; assay type: in vitro ADME; conditions: 4 N:P, 5.33 μg/mL DNA, pH 5, 37 °C
Method in brief: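 Polyplexes were formed at 4 N:P: pCMV-Luc2 plasmid (0.1 mg/mL in ddH2O) was mixed with an equal volume of polymer for 10 min at room temperature. These were added to pre-activated cathepsin B (1.28 μg/mL final, pH 5 acetate) at 5.33 μg/mL DNA final. The sample sat in a capped cuvette pre-equilibrated at 37 °C. DLS particle size was read every 15 min for 8 hrs.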

NIH/3T3 cells = experiment: Cytotoxicity by MTS assay, NIH/3T3; assay type: cell-based; conditions: free polymer, 4 hrs exposure, MTS at 48 hrs; four-parameter fit
Method in brief: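 Polymers at a range of concentrations were made up in ddH2O and diluted 10-fold into reduced-serum MEM. NIH/3T3 cells were rinsed once with PBS and exposed for 4 hrs. At 48 hrs MTS reagent was added, followed by 3 hrs of incubation and absorbance reading at 490 nm. IC50 was expressed in amine equivalents and obtained by a four-parameter variable-slope nonlinear fit.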

human liver cathepsin B [3] = target: T1, human liver cathepsin B; assay type: in vitro ADME; conditions: 4 N:P, 5.33 μg/mL DNA, cathepsin B pH 5, 37 °C; normalized to plasmid-only
Method in brief: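 Plasmid was pre-labelled with YOYO-1 (dye:base pair 1:50, 1 hr, room temperature) and complexed with polymer at 4 N:P. Polyplexes were incubated with pre-activated cathepsin B (pH 5 acetate, 37 °C) at 5.33 μg/mL DNA final. Timed aliquots were stopped with E-64 and diluted in ddH2O. Fluorescence was read at ex 491/em 509 nm and normalized to uncomplexed plasmid signal.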

| Substance | Cathepsin B degradation of polymer (in words) (human liver cathepsin B [1]) | Degradation Type (human liver cathepsin B [1]) | Polyplex particle size over 8 hrs cathepsin B treatment (human liver cathepsin B [2]; DLS every 15 min) | IC50 (μg/mL), NIH/3T3 (NIH/3T3 cells) [µg/mL] | Polyplex particle size at start of cathepsin B treatment (human liver cathepsin B [2]; DLS) | Polyplex particle size after 4 hrs cathepsin B treatment (plateau) (human liver cathepsin B [2]; DLS every 15 min) | YOYO-1 fluorescence relative to free plasmid by 8 hrs of cathepsin B exposure (human liver cathepsin B [3]) [%] |
| --- | --- | --- | --- | --- | --- | --- | --- |
| HPMA-co-MaAhx(D)FKFLAhx(D)K10 [pH(D)Cath(D)K10] | no degradation | None | ~ 150 nm | 30.3 |  |  |  |
| HPMA-co-MaAhxK10 [reference compound] | observed MW shift over 4hrs is comparable to 10 min with pHCathK10 |  |  |  |  |  |  |
| HPMA-co-MaAhxFKFLAhx(D)K10 [pHCath(D)K10] |  |  | ~ 600 nm | 28.7 |  |  |  |
| HPMA-co-MaAhxFKFLAhxK10 [pHCathK10] |  | Endo/exopeptidase |  | 29.7 | ~ 150 nm | about 500 nm | 70 |
